Key:
Vaccinia virus [1] = assay: Antiviral activity against VACV infected in Vero cells assessed as reduction in cytopathic effect incubated for 96 hrs by neutral red based spectrophotometric analysis; type: functional, organism-based; details: Orthopoxvirus vaccinia
[2] = Cytotoxicity against African green monkey Vero cells incubated for 72 hrs by neutral red based spectrophotometric analysis; type: toxicity, cell-based; details: chlorocebus sabaeus
Summary of the method: (§1)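 Cells seeded at 3 × 10^4 cells/well and grown 24 h at 37 °C, 5% CO2. Two-fold compound dilutions starting at 200.0 μM applied for 72 h. Neutral red (40 μg/mL) added for 4 h, cells washed and destained in ethanol/acetic acid. OD read at 540 nm against cell-free blanks. CC50 from triplicates.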

[3] = Therapeutic index, ratio of CC50 for African green monkey Vero cells to IC50 for VAVC infected in african green monkey Vero cells; type: toxicity; details: read-out: Ratio CC50/IC50
Vaccinia virus [4] = assay: Antiviral activity against VACV infected in A549 cells assessed as reduction in cytopathic effect incubated for 96 hrs by neutral red based spectrophotometric analysis; type: functional, organism-based; details: Orthopoxvirus vaccinia, A549, 96 h
A549 = assay: Cytotoxicity against human A549 cells incubated for 72 hrs by neutral red based spectrophotometric analysis; type: toxicity, cell-based; details: a549, 72 h; summary of the method: as §1
[5] = Therapeutic index, ratio of CC50 for human A549 cells to IC50 for VAVC infected in human A549 cells; type: toxicity, cell-based; details: read-out: Ratio CC50/IC50
Human adenovirus 5 [6] = assay: Antiviral activity against AdV5 infected in A549 cells assessed as reduction in cytopathic effect incubated for 72 hrs by neutral red based spectrophotometric analysis; type: functional, organism-based; details: Human mastadenovirus C, A549, 72 h
[7] = Therapeutic index, ratio of CC50 for human A549 cells to IC50 for AdV5 infected in human A549 cells; type: toxicity, cell-based; details: read-out: Ratio CC50/IC50
Lipid bilayer = assay: Induction of micelles formation in PBS at pH 7.4 by TEM analysis; type: physicochemical; details: buffer
Summary of the method: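 Conjugates at 50.0 μM in pH 7.4 phosphate buffer, imaged by transmission electron microscopy for micelle formation.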

[8] = Stability of the compound in phosphate buffer at pH 7.4 assessed as compound remaining measured upto 400 mins in presence of GSH by HPLC method; type: physicochemical; details: for remaining at 6.667 h: phosphate buffer with GSH, pH 7.4, read-out: Stability; for Stability: buffer, pH 7.4, 6.667 h
[9] = Stability in SGF assessed as remaining compound after 120 mins; type: ADME; details: read-out: Stability
Summary of the method: (§2)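 Incubated in simulated gastric fluid at 37 °C, remaining compound measured at 120 min.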

[10] = Stability of the compound in SIF assessed as remaining compound after 360 mins; type: ADME; details: read-out: Stability
Summary of the method: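 Incubated in simulated intestinal fluid at 37 °C, remaining compound measured at 360 min.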

[11] = Stability in human plasma assessed as half life; type: ADME, cell-free
Summary of the method: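 Incubated in pooled human plasma at 37 °C, half-life determined.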

Human adenovirus 5 [12] = assay: Potency index, ratio of BCV IC50 to test compound IC50 for antiviral activity against AdV5 infected in A549 cells assessed as reduction in cytopathic effect incubated for 72 hrs by neutral red based spectrophotometric analysis; type: functional
[13] = Stability of the compound in SGF after 120 mins; type: ADME; details: simulated gi fluid, 2 h; summary of the method: as §2
[14] = Stability of the compound in PBS at pH 7.4 assessed as micelles formation after 4 hrs in presence of GSH by TEM analysis; type: physicochemical; details: buffer, pH 7.4, 4 h
Summary of the method: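 Micelles in pH 7.4 phosphate buffer re-imaged by TEM after 4 h incubation with GSH.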

[15] = Stability of the compound in phosphate buffer at pH 7.4 assessed as compound remaining measured after 360 mins in presence of GSH by HPLC method; type: physicochemical; details: phosphate buffer with GSH, read-out: Stability
Summary of the method: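 Conjugate incubated with 20 mM GSH in pH 7.4 phosphate buffer at 37 °C. Percent remaining monitored by HPLC over time, up to 360 min.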

SMILES	IC50 (Vaccinia virus [1]) [µM]	CC50 [2] [µM]	selectivity ratio [3]	IC50 (Vaccinia virus [4]) [µM]	CC50 (A549) [µM]	selectivity ratio [5]	IC50 (Human adenovirus 5 [6]) [µM]	selectivity ratio [7]	Activity (Lipid bilayer)	remaining at 6.667 h [8] [%]	remaining at 2 h [9] [%]	remaining at 6 h [10] [%]	t1/2 [11] [h]	Ratio IC50 (Human adenovirus 5 [12])	Stability [13]	Stability [14]	Stability [8]	remaining at 6 h [15] [%]
CCCCCCCCCCCCSSCCCOP(=O)(O)CO[C@H](CO)Cn1ccc(N)nc1=O	6.54	33.3	5.09	2.02	47.6	23.5	1.26	37.7	–	–	–	–	–	–	–	–	–	–
CCCCCCCCCCCCCCCCSSCCCOP(=O)(O)CO[C@H](CO)Cn1ccc(N)nc1=O	0.274	12.7	46.3	0.401	46.7	116	0.3	156	–	–	–	–	–	–	–	–	–	–
CCCCCCCCCCCCSSCCCCOP(=O)(O)CO[C@H](CO)Cn1ccc(N)nc1=O	0.861	35	40.6	1.05	80.6	76.8	0.255	317	–	–	–	–	–	–	–	–	–	–
CCCCCCCCSSCCCCCCOP(=O)(O)CO[C@H](CO)Cn1ccc(N)nc1=O	49.3	> 200	> 4.05	> 50	> 200	> 4	–	–	–	–	–	–	–	–	–	–	–	–
CCCCCCCCCCCCCCCCSSCCOP(=O)(O)CO[C@H](CO)Cn1ccc(N)nc1=O.N	0.068	2.58	37.7	0.09	8.69	96.1	0.157	55.2	Active	81	68	> 90	3.237	–	–	–	–	–
CCCCCCCCCCCCCCCCSSCCCCOP(=O)(O)CO[C@H](CO)Cn1ccc(N)nc1=O.N	0.304	12.5	41	1.65	31	18.8	0.134	232	Active	–	–	> 90	4.375	2	Stable	–	–	–
CCCCCCCCCCCCCCCCCCSSCCOP(=O)(O)CO[C@H](CO)Cn1ccc(N)nc1=O.N	0.141	4.9	34.8	0.104	14.1	136	0.193	73.1	Active	93	–	–	–	–	–	Stable	–	–
CCCCCCCCCCSSCCOP(=O)(O)CO[C@H](CO)Cn1ccc(N)nc1=O	2.49	81.3	32.7	6.27	65.2	10.4	12.5	5.2	–	–	–	–	–	–	–	–	–	–
CCCCCCCCCCSSCCCCOP(=O)(O)CO[C@H](CO)Cn1ccc(N)nc1=O	40.6	95.8	2.36	45.7	162	3.55	–	–	–	–	–	–	–	–	–	–	–	–
CCCCCCCCCCCCCCSSCCCCCCOP(=O)(O)CO[C@H](CO)Cn1ccc(N)nc1=O.N	0.549	8.56	15.6	0.593	80.8	136	0.274	295	Active	–	–	–	–	–	–	–	Stable	–
CCCCCCCCCCSSCCCCCCOP(=O)(O)CO[C@H](CO)Cn1ccc(N)nc1=O	6.27	115	18.4	4.29	194	45.2	2.31	83.9	–	–	–	–	–	–	–	–	–	–
CCCCCCCCCCCCSSCCCCCCOP(=O)(O)CO[C@H](CO)Cn1ccc(N)nc1=O.N	0.854	15.2	17.8	0.838	134	160	0.185	725	–	–	–	> 90	4.45	–	Stable	–	–	–
CCCCCCCCCCCCCCSSCCCCOP(=O)(O)CO[C@H](CO)Cn1ccc(N)nc1=O.N	0.517	18.1	35	0.599	44.3	74	0.384	115	–	–	–	–	–	–	–	–	Stable	–
CCCCCCCCCCCCSSCCOP(=O)(O)CO[C@H](CO)Cn1ccc(N)nc1=O	0.365	14.3	39.2	0.217	47	216	0.795	59.1	–	–	–	–	–	–	–	–	–	–
CCCCCCCCCCCCCCSSCCCOP(=O)(O)CO[C@H](CO)Cn1ccc(N)nc1=O.N	0.283	13.9	49.3	0.223	50.7	227	0.548	92.6	–	–	–	–	–	–	–	–	Stable	–
CCCCCCCCCCCCCCSSCCOP(=O)(O)CO[C@H](CO)Cn1ccc(N)nc1=O.N	0.096	6.53	68	0.079	14.7	186	0.157	93.7	Active	–	77	> 90	2.144	–	–	–	–	13
CCCCCCCCCCCCCCCCCCSSCCCOP(=O)(O)CO[C@H](CO)Cn1ccc(N)nc1=O	0.436	9.87	22.7	0.724	32.3	44.6	1.86	17.3	–	–	–	–	–	–	–	–	–	–
CCCCCCCCCCSSCCCOP(=O)(O)CO[C@H](CO)Cn1ccc(N)nc1=O	31.5	182	5.77	22	130	5.91	–	–	–	–	–	–	–	–	–	–	–	–
CCCCCCCCCCCCCCCCOCCCOP(=O)(O)CO[C@H](CO)Cn1ccc(N)nc1=O [BRINCIDOFOVIR]	0.196	13.9	70.7	0.3	20.1	67	0.245	81.8	–	–	43	> 90	> 24	–	–	–	–	–
